Results on two compounds are retold here after article PMC12531995 (RSC Advances, 2025).

Marks after values point to notes of the source that are not given here.

Test [1] concerns carrageenan-induced paw edema in rats. Conditions: cited from earlier work.
Test [2] relates to PTZ-induced seizures in mice. The test is described as follows: Pentylenetetrazol. Type of test: in vivo. Conditions: Mus musculus, po, 24 h, read-out: 24 h mortality. An outline of the steps:
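Mice were randomised into ten groups of ten. Animals were dosed orally, with 0.5% carboxymethyl cellulose as the negative-control vehicle. Seizures were then induced by intraperitoneal pentylenetetrazol at a convulsive dose of 85 mg kg−1.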

Test [3] deals with pilocarpine-induced seizures in mice. The experiment in a line: Pilocarpine-induced seizure. Type of test: in vivo. An outline of the steps:
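Male mice, n = 10 per group. Vehicle (0.5% CMC) or test compound (20 mg kg−1) given orally 30 min before pilocarpine (300 mg kg−1, i.p.) to induce status epilepticus. Valproic acid reference was 300 mg kg−1 orally, 30 min prior. Non-epileptic controls got vehicle only. Scored latency to forelimb clonus (stage 3), severity at 30, 60, 90 and 120 min, and 24 h survival. Mean ± SD.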

What is called mortality is the share of the test organisms that died.

With `Cc1ccc(-c2cc(C(F)(F)F)nn2-c2ccc(S(N)(=O)=O)cc2)cc1` [Celecoxib], in test [1] (1st hour post-carrageenan, oral, mean ± SD, n = 6), the “Paw thickness difference, 1st hour” value is on record as 1.4 ± 0.38 mm. Also, the “Percentage of inhibition of paw thickness, 1st hour” value in test [1] (1st hour, vs carrageenan group) was 29.31%. In addition, the “Paw thickness difference, 2nd hour” value in test [1] (2nd hour post-carrageenan, oral, mean ± SD, n = 6) was 2.36 ± 0.51 mm. Further, the “Percentage of inhibition of paw thickness, 2nd hour” value in test [1] (2nd hour, vs carrageenan group) was 28.34%. The “Paw thickness difference, 3rd hour” value in test [1] (3rd hour post-carrageenan, oral, mean ± SD, n = 6) is listed as 2.83 ± 0.43 mm. The “Percentage of inhibition of paw thickness, 3rd hour” value in test [1] (3rd hour, vs carrageenan group) is 33%. In test [1] (4th hour post-carrageenan, oral, mean ± SD, n = 6), the “Paw thickness difference, 4th hour” value is 3.01 ± 0.57 mm. Further, in test [1] (4th hour, vs carrageenan group), the “Percentage of inhibition of paw thickness, 4th hour” value was 40.39%. In addition, in test [1] (5th hour post-carrageenan, oral, mean ± SD, n = 6), the “Paw thickness difference, 5th hour” value is listed as 3.10 ± 0.23 mm. Also, the “Percentage of inhibition of paw thickness, 5th hour” value in test [1] (5th hour, vs carrageenan group) was 41.65%. Moreover, in test [1] (5 hour mark), the “weight gain (paw)” value is 68.15%. Besides, in test [1] (right vs left paw, mean ± SD, n = 6), the Paw weight increase is listed as 29.95 ± 2.20^ab %.

With `CCCC(CCC)C(=O)O` [Valproic acid (VI), valproic acid], the mortality at 20 mg/kg in test [2] stood at 30%. Besides, the “24 h Survival” value in test [3] (compounds 20 mg kg^−1, valproic acid 300 mg kg^−1 orally, mice n = 10) came to 60%. Besides, in test [3] (mice n = 10, compounds 20 mg kg^−1 orally, valproic acid 300 mg kg^−1 orally, 30 minutes before pilocarpine 300 mg kg^−1 i.p., mean ± SD), the “Onset (latency to forelimb clonus, stage 3)” value is 10.65 ± 0.52^a mins. Further, the “Reduction of final seizure severity” value in test [3] (vs pilocarpine group, 120 min) is recorded as 60%.
